Assay [1] concerns the target T1, Cholinesterase (Homo sapiens, UniProt P06276). Nature of the assay: Inhibition of human plasma BuChE preincubated for 30 mins before substrate addition by Ellman's assay. In short, it runs like this: (§1)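 Ellman assay, phosphate buffer pH 8.0. Human plasma from heparinised venous blood, centrifuged and diluted 1 mL to 20 mL in buffer, with DTNB. Inhibitor, in acetonitrile/water 1:1 as vehicle, preincubated 30 min before butyrylthiocholine is added (final 0.5 mM); 412 nm read over 5 min. Screened at 100 μM; IC50 determined only where inhibition exceeded 90%. Controls without enzyme; n = 6.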

The target in assay [2] is Acetylcholinesterase (Electrophorus electricus) (UniProt O42275). Nature of the assay: Inhibition of electric eel AChE at 100 uM preincubated for 30 mins before substrate addition by Ellman's assay. An outline of the steps: (§2)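 Ellman assay, phosphate buffer pH 8.0. Inhibitor, in acetonitrile/water 1:1 as vehicle, preincubated with enzyme 30 min before acetylthiocholine is added (final 0.5 mM); 412 nm read over 5 min. Screened at 100 μM; IC50 found by serial lower concentrations only where inhibition exceeded 90%. Controls without enzyme account for spontaneous hydrolysis; n = 6.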
Sequence of Acetylcholinesterase (Electrophorus electricus) (O42275 24-633 limits assumed): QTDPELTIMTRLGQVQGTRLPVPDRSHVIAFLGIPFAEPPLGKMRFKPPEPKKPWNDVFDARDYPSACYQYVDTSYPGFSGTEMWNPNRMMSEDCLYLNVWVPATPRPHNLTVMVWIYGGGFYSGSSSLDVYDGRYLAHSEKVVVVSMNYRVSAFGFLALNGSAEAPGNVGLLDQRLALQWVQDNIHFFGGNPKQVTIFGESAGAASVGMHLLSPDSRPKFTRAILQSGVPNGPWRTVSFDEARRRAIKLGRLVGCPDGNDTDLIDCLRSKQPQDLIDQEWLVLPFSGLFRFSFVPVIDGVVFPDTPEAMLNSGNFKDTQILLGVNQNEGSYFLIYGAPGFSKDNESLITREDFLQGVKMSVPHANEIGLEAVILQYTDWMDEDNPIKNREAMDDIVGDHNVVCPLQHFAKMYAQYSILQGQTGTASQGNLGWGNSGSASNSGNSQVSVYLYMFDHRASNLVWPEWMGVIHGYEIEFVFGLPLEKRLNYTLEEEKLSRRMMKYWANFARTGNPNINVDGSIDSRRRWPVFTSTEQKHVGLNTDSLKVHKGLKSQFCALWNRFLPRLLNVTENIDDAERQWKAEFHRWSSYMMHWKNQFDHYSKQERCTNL
(In general: Ellman's reagent forms a yellow product with free thiols.)

Assay [3] is described as follows: Selectivity for human plasma BuChE over electric eel AChE. The format is cell-free. An outline of the steps:
(§3)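 Ratio of the 30 min BuChE and AChE IC50 values from the Ellman assays, using 100 μM in place of any IC50 that was not determined.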

Assay [4] has as its target T1, Cholinesterase. The assay can be described thus: Inhibition of human plasma BuChE at 100 uM preincubated for 30 mins before substrate addition by Ellman's assay. It is filed as cell-free. In short, it runs like this:
as §1

In assay [5] the target is Acetylcholinesterase (Electrophorus electricus, UniProt O42275). Nature of the assay: Inhibition of electric eel AChE preincubated for 30 mins before substrate addition by Ellman's assay. In short, it runs like this:
as §2

Assay [6] is described as follows: Selectivity for electric eel AChE over human plasma BuChE. It is filed as cell-free. In short, it runs like this:
as §3

The subject of assay [7] is Mus musculus. The assay can be described thus: Inhibition of BuChE in CD1 mouse plasma at 1 mg/kg, ip administered as single dose measured after 72 hrs. The format is functional, organism-based. Further details: dose 1 mg/kg. In short, it runs like this:
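Male CD-1 mice (35–40 g) given one ip injection, 0.1 mL per 10 g body weight, into the left lower abdominal quadrant; n = 9 split into three subgroups of 3 for serial sampling. Submandibular blood (about 50 μL) collected into lithium heparin and kept on ice; terminal sampling by cardiac puncture under ketamine/xylazine. Plasma spun 10 min at 4 °C, then BuChE activity read ex vivo by Ellman assay.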

Active and inactive are the calls of the source. The calls are words filed in the database; no cut-off is given here.

T1 sequence (P06276 whole entry): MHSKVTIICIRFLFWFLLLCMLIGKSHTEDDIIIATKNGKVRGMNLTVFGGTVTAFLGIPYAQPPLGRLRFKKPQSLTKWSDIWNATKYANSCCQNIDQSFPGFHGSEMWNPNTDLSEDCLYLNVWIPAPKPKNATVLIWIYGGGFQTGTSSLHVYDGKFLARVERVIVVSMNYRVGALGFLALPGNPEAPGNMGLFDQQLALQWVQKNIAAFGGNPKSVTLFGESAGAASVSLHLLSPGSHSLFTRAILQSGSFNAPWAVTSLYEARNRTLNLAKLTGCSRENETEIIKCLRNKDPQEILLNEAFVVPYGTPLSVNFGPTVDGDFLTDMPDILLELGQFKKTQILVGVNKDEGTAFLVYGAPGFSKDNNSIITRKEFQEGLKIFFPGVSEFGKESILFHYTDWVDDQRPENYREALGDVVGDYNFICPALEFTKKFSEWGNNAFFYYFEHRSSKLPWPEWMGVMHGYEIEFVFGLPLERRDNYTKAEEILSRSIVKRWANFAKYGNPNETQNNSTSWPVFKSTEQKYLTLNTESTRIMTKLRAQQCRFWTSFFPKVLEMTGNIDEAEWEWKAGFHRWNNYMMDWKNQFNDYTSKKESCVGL
Sequence of Acetylcholinesterase (O42275 whole entry): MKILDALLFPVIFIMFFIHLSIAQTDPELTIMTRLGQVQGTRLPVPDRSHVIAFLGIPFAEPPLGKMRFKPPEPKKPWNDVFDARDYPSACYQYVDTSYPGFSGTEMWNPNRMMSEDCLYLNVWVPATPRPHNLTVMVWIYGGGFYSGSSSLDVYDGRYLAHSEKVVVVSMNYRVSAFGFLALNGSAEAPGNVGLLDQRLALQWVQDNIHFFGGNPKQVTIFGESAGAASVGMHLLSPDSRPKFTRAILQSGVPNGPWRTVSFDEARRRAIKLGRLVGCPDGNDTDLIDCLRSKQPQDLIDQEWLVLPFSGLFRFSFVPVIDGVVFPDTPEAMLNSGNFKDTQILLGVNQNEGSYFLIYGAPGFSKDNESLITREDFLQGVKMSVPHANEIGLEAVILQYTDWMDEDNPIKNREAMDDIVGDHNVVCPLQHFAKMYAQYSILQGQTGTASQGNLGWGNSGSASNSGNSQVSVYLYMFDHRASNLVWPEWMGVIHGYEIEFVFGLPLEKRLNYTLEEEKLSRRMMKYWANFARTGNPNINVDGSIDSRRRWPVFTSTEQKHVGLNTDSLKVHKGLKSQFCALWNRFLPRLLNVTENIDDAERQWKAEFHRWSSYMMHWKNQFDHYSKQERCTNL

Regarding `CCCNC(=O)O[C@H]1CO[C@H]2[C@@H]1OC[C@H]2OC(=O)NCCC`, in assay [1], the IC50 (usually the midpoint of a concentration-inhibition curve) amounted to 10.4 µM. For the same molecule, the inhibition (as a rule, the relative decrease from the control value, in per cent) in assay [2] was 28%. Moreover, in assay [3], the Selectivity ratio is 9.6.

Regarding `CCNC(=O)O[C@H]1CO[C@H]2[C@@H]1OC[C@H]2OC(=O)NCC`, the inhibition in assay [4] came to 55.1%. The molecule further displayed a concentration for half-maximal inhibition (IC50) in assay [5] of 6.5 µM. For the same molecule, the Selectivity ratio in assay [6] was determined as 15.4.

`O=C(NCc1ccccc1)O[C@H]1CO[C@H]2[C@@H]1OC[C@H]2OCc1ccccc1` returned an IC50 in assay [1] of 0.052 µM. The molecule also yielded an inhibition in assay [2] of 55%. Moreover, the Selectivity ratio in assay [3] was 1920. The inhibition entry in assay [7] is “Active”.

Regarding `O=C(NCc1ccccc1)O[C@H]1CO[C@@H]2C(=O)CO[C@H]12`, the inhibition stood at 46% in assay [4] and 10% in assay [2].

`CCCCNC(=O)O[C@H]1CO[C@H]2[C@@H]1OC[C@H]2OC(=O)NCCCC` displayed an IC50 in assay [1] of 1.22 µM. The inhibition in assay [2] is 13%. The Selectivity ratio in assay [3] is 81.

Consider `O=C1CO[C@H]2[C@H](OC[C@@H]2OC(=O)NCc2ccccc2)O1` (relative stereo), for which the inhibition was 56% in assay [4] and 10% in assay [2].

Consider `O=C(Nc1ccc([N+](=O)[O-])cc1)O[C@H]1CO[C@H]2[C@@H]1OC[C@H]2OC(=O)Nc1ccc([N+](=O)[O-])cc1`, for which the inhibition in assay [4] is 17.4%. The same molecule yielded an IC50 in assay [5] of 5.4 µM. The Selectivity ratio in assay [6] turned out to be 18.5.

For `O=C(NCc1ccccc1)O[C@H]1CO[C@@H]2/C(=N/OC(=O)c3ccccc3)CO[C@H]12`, the inhibition in assay [4] is 64.8%; in assay [2], 9%.

`O=C(NCc1ccccc1)O[C@H]1CO[C@@H]2C=CO[C@H]12` showed an IC50 in assay [1] of 10.2 µM. This molecule gave an inhibition in assay [2] of 9.8%. The Selectivity ratio in assay [3] worked out at 9.7.

Regarding `O=C(NCc1ccccc1)O[C@H]1CO[C@H]2[C@@H]1OC[C@H]2OC(=O)NCc1ccccc1`, the IC50 in assay [1] amounted to 0.4 µM. The molecule also yielded an inhibition in assay [2] of 77%. In assay [3], the Selectivity ratio worked out at 250.

Consider `[N-]=[N+]=N[C@@H]1CO[C@H]2[C@@H]1OC[C@@H]2OC(=O)NCc1ccccc1`, for which the inhibition in assay [4] amounted to 50.4%; in assay [2] it was 5%.

Turning to `O=C(NCc1ccccc1)O[C@H]1CO[C@H]2[C@@H]1OC[C@H]2NC(=O)c1ccccc1`, the inhibition in assay [4] was determined as 88%; in assay [2], 46%.

In assay [1], `CCOC(=O)/C=C1\CO[C@@H]2[C@@H](OC(=O)NCc3ccccc3)CO[C@H]12` gave an IC50 of 4.8 µM. In addition, the inhibition in assay [2] was 4.9%. In addition, the Selectivity ratio in assay [3] came out at 21.

With `O=C(Nc1ccc(Cl)cc1)O[C@H]1CO[C@H]2[C@@H]1OC[C@H]2OC(=O)Nc1ccc(Cl)cc1`, the inhibition in assay [4] came out at 7.96%.

For `O=C(NCc1ccccc1)O[C@H]1CO[C@@H]2/C(=N/O)CO[C@H]12`, the results for the inhibition in assay [4] and in assay [2] were 40% and 83%, respectively.

Regarding `CN1C(=O)CO[C@@H]2[C@@H](OC(=O)NCc3ccccc3)CO[C@@H]21`, the inhibition in assay [4] worked out at 63%; in assay [2] it was 6.5%.

For `O=C(Nc1ccccc1)O[C@H]1CO[C@H]2[C@@H]1OC[C@H]2OC(=O)Nc1ccccc1`, the inhibition came to 20.6% in assay [4] and 77% in assay [2].

The values are drawn from ChEMBL document CHEMBL1156880, “Isosorbide-based cholinesterase inhibitors; replacement of 5-ester groups leading to increased stability” (Bioorg Med Chem, 2010).
